B2AR ag = beta2AR agonists driving receptor internalization, primary screen, cell-based, FAP fluorogen, flow cytometry; Beta-2 adrenergic receptor (Homo sapiens), P07550; Am2.2-beta2AR cells; response, % (no concentration beside the values); 0.43% of 340,000 active; AID 504454, 2011;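 active = response above a set limit, near 3 SD of response in nonfluorescent compounds, cut at about 42% in these data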
MC4R barr agon = MC4R agonists recruiting beta-arrestin, primary screen, cell-based, luminescence, agonist arm of biased-ligand search; Melanocortin receptor 4 (Homo sapiens), P32245; U2OS MC4R beta-arrestin complementation; percent of melanotan II response, DMSO zero; activation, % at 8.9 µM; 0.98% of 360,000 active;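 active = activation above a per-plate cutoff, the mean activation of sample wells on that plate plus 3 SD, cut at about 8% in these data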
MC4R antag cAMP = MC4R antagonists of cAMP signaling, primary screen, cell-based, TR-FRET, antagonist arm of biased-ligand search. AID 540295, 2011. 0.48% of 360,000 active. Melanocortin receptor 4 (Homo sapiens), P32245. inhibition, % at 6.5 µM. MC4R-expressing cells, MTII-stimulated cAMP, LANCE TR-FRET;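 active = inhibition above its plate's cutoff, the mean of tested wells on that plate plus 3 SD, cut at about 29% in these data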
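Assay system: human MC4R-expressing U2OS cells; reagent: Melanotan II stimulation of cells; dosing: 6.5 µM single dose; timing: compound 30 min, challenge 1 h, detection 1 h; signal: TR-FRET cAMP assay; replicates: one well per compound, no replicates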
HTR2A ag = mouse Htr2a agonists via beta-arrestin recruitment, primary screen, cell-based, luminescence; 5-hydroxytryptamine receptor 2A (Mus musculus), P35363; CHO-K1 mHTR2A beta-arrestin complementation; percent of 30 µM serotonin response; activation, % at 7.6 µM; 0.66% of 360,000 active; AID 624169, 2012;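 active = activation above a run cutoff, the mean activation of all tested compounds plus 3 SD, cut at about 14% in these data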
Target sequence (P35363 whole entry, looked up): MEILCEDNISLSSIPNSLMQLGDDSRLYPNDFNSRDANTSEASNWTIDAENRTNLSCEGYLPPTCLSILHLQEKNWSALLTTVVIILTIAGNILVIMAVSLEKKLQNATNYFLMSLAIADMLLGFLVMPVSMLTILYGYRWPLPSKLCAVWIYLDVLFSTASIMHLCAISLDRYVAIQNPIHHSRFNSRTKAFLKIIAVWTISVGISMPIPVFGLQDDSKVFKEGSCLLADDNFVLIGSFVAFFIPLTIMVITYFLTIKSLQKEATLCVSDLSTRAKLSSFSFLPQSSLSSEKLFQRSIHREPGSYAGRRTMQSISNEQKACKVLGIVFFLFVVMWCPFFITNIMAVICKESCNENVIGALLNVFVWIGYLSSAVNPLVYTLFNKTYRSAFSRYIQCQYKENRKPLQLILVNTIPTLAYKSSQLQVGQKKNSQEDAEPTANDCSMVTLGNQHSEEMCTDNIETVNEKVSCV
TAAR1 ag = human TAAR1 agonists, primary screen, Fluo-8 calcium fluorescence, CHO RD-HGA16 cells | Trace amine-associated receptor 1 (Homo sapiens), Q96RJ0 | vehicle wells 0%, saturating PEA agonist 100% | activation, % at 3 µM | 0.99% of 360,000 active;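 active = activation above the mean activation of all test compounds in the run plus 3 SD, cut at about 38% in these data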
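Test system: RD-HGA16 (CHO) cells co-expressing Gα16 and hTAAR1; dosing: one-point dosing at 3 µM (nominal); timing: 17-24 h seeding, 75 min 37 °C dye, 30 min RT; signal: kinetic Fluo-8 calcium fluorescence; read-out basis: % activation relative to PEA EC100 response; controls: DMSO and PEA EC100; replicates: n 1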
TAAR1 antagonist = human TAAR1 antagonists, primary screen, Fluo-8 calcium fluorescence, CHO RD-HGA16 cells. Trace amine-associated receptor 1 (Homo sapiens), Q96RJ0. 1.5% of 360,000 active. antagonist. inhibition, % at 3 µM;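 active = inhibition above a per-plate cutoff, the mean inhibition of test compounds on that plate plus 3 SD, cut at about 49% in these data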
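Material: CHO RD-HGA16 cells bearing hTAAR1; compound dosing: one-point dosing, 3 µM nominal final; schedule: dye loading 75 min at 37 °C, then 30 min room temperature; measured by: calcium fluorescence with Fluo-8; control set: vehicle and agonist controls; replication: n of 1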
MC4R barr conf = MC4R beta-arrestin agonists, retest, confirmation, cell-based, luminescence, U2OS; shares compounds with MC4R barr agon; U2OS MC4R beta-arrestin recruitment; scaled DMSO 0%, Melanotan II 100%; activation, % at 8.9 µM; 31% of 2,400 active; AID 602192, 2012;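 active = mean activation across replicates above the hit cutoff set in the earlier primary screen, cut at about 8% in these data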
MOR-DOR barr ag = agonists of MOR-DOR heterodimerization, counter-screen for MC4R biased agonist project, cell-based, luminescence; shares compounds with MC4R barr agon; U2OS PathHunter beta-arrestin, beta-gal luminescence; percent of deltorphin B response, DMSO zero; activation, % at 9.2 µM; 5.8% of 2,400 active;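 active = mean activation across replicates exceeds the hit threshold derived in the earlier primary screen, cut at about 18% in these data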
MOR ag counter = OPRM1 agonists via beta-arrestin recruitment, confirmation, counter-screen for mouse HTR2A agonist project, cell-based, luminescence, single concentration; 5.3% of 2,300 active; U2OS OPRM1 beta-arrestin PathHunter; DMSO 0%, DAMGO 9.3 µM 100%; activation, % at 9.3 µM; shares compounds with HTR2A ag;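 active = mean activation above the mean of DMSO-only wells plus 3 SD, cut at about 0.5% in these data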
HTR2A ag conf = mouse HTR2A agonists, beta-arrestin recruitment, confirmation, cell-based, luminescence, CHO-K1 PathHunter, triplicate | activation, % at 7.6 µM | DMSO 0%, 30 µM serotonin 100% | shares compounds with HTR2A ag | 19% of 2,300 active;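 active = mean activation across triplicates above the hit threshold derived in the original primary screen, cut at about 15% in these data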
nonsel antag count = nonselective antagonists in TAAR1 counter-screen cells, counter-screen for hTAAR1 antagonist project, cell-based, fluorescence, calcium. AID 651780, 2012. counterscreen cell line, antagonist mode. 77% of 2,400 active. shares compounds with TAAR1 antagonist. inhibition, % at 3 µM; in the data active = inhibition above about 22%;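 also: CHO-Ga16 host cells stimulated with ATP at an EC80 level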
TAAR1 ant conf = human TAAR1 antagonists, retest of hits, confirmation, cell-based, fluorescence. 40% of 2,400 active. shares compounds with TAAR1 antagonist. inhibition, % at 3 µM. TAAR1-expressing cells, fluorescence antagonist read-out; in the data active = inhibition above about 49%;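 also: CHO-Ga16 host cells challenged with agonist PEA near its EC80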
Ga16 ag counter = calcium activation in Ga16-expressing cells, counter-screen for TAAR1 antagonist project, cell-based, fluorescence | 18% of 2,400 active | agonist counterscreen | activation, % at 3 µM | shares compounds with TAAR1 antagonist; in the data active = activation above about 12%
TAAR1 ag counter = TAAR1 activation by candidate antagonists – cell-based, fluorescence, counter-screen for TAAR1 antagonist project; shares compounds with TAAR1 antagonist; hTAAR1 cell line, agonist mode; activation, % at 3 µM; 2% of 2,400 active; AID 651955, 2012; in the data active = activation above about 37%;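 also: CHO cells stably expressing TAAR1 with calcium dye readout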
Large screens that a line does not name were inactive (follow-up assays come after a bar, where shown); ! = not active in a repeat. Sampled rows, rich in hits. Any-hit rate of the full collection: about 4.3%.

CCOC(=O)c1sc(NC(=O)c2cccc(S(=O)(=O)N(CC)CC)c2)cc1C	MC4R barr agon 12, TAAR1 antagonist 61 | MC4R barr conf inactive | MOR-DOR barr ag inactive | nonsel antag count 47 | TAAR1 ant conf 63 | Ga16 ag counter inactive | TAAR1 ag counter inactive
COC(=O)c1ccc(N2CCOCC2)c(NC(=O)Nc2cccc(OC)c2)c1	none
COc1ccc(/C=C/C(=O)Oc2ccc(/C=N/NC(=O)c3ccccc3)cc2)cc1OC	MC4R barr agon 23.3 | MC4R barr conf inactive | MOR-DOR barr ag 21.5
COc1ccc(-c2cnc3c(NC(C)=O)cc(-c4ccc(S(C)(=O)=O)cc4)cn23)cc1OC	MC4R barr agon 10.8 (no result: B2AR ag) | MC4R barr conf 9.8 | MOR-DOR barr ag inactive
Cc1ccc(OCC(=O)Nc2sc3c(c2C#N)CCC3)cc1	MC4R barr agon 11, TAAR1 antagonist 51 | MC4R barr conf inactive | MOR-DOR barr ag inactive | nonsel antag count inactive | TAAR1 ant conf inactive | Ga16 ag counter inactive | TAAR1 ag counter inactive
CCc1ccc(OCC(O)CN2CCN(c3ccccc3)CC2)cc1 (centres undefined)	MC4R barr agon 11, HTR2A ag 15! | MC4R barr conf inactive | MOR-DOR barr ag inactive | MOR ag counter inactive | HTR2A ag conf 29
Nc1c(C(=O)Nc2cccc(F)c2)nnn1-c1ccc2c(c1)OCCO2	MC4R barr agon 11, HTR2A ag 15 | MC4R barr conf inactive | MOR-DOR barr ag inactive | MOR ag counter inactive | HTR2A ag conf inactive
Oc1ccccc1/C=N/NC(=S)NC1CC2CCC1C2 (centres undefined)	MC4R barr agon 12.3 | MC4R barr conf inactive | MOR-DOR barr ag inactive
Cc1cc2oc3ccc(NCCCn4ccnc4)cc3c(=O)c2cc1C	MC4R barr agon 11, HTR2A ag 20 | MC4R barr conf inactive | MOR-DOR barr ag inactive | MOR ag counter 1.4 | HTR2A ag conf inactive
CC1(c2cccc(Br)c2)NC(=O)N(CC(=O)c2ccc3c(c2)OCO3)C1=O (centres undefined)	none (no result: B2AR ag)
Cc1cc(C(O)c2ncc(-c3ccc(Oc4ccccc4)cc3)[nH]2)ccc1F (centres undefined)	MC4R barr agon 12, HTR2A ag 21 (no result: B2AR ag) | MC4R barr conf inactive | MOR-DOR barr ag inactive | MOR ag counter inactive | HTR2A ag conf inactive
O=C(CN1CCCCCC1)Nc1ccc(Cl)cn1	none
CCCCCCCC/C=C\CCCCCCCC(=O)NCCc1ccc(O)c(O)c1	MC4R barr agon 9.8, HTR2A ag 34 | MC4R barr conf inactive | MOR-DOR barr ag inactive | MOR ag counter inactive | HTR2A ag conf 170
COC(=O)c1c(NC(NC(=O)c2ccccc2)(C(F)(F)F)C(F)(F)F)sc2c1CCN(C)C2	none
Cc1ccc(-c2nn(CCC(N)=O)c(=O)c3ccccc23)cc1	none (no result: TAAR1 ag, TAAR1 antagonist)
CCN(c1ccccc1)S(=O)(=O)c1ccc(C(=O)Nc2cccc(NC(C)=O)c2)cc1	none
Cc1cccc(-c2nsc(SCC(=O)Nc3nccs3)n2)c1	MC4R barr agon 13, HTR2A ag 18 | MC4R barr conf inactive | MOR-DOR barr ag inactive | MOR ag counter inactive | HTR2A ag conf inactive
Cc1cc(N2CCOCC2)nc2ccc(NC(=S)N3CCN(c4ccccc4)CC3)cc12	none
O=c1[nH]c2cc(C(F)(F)F)ccc2n1-c1cc(C(F)(F)F)ccc1O	MC4R barr agon 10, HTR2A ag 15 | MC4R barr conf inactive | MOR-DOR barr ag inactive | MOR ag counter 0.6 | HTR2A ag conf inactive
CCN(CC(=O)Nc1ccc2c(c1)OCCO2)C(=O)CCOc1ccccc1	none
COc1cc(CNCCc2ccccc2)cc(Cl)c1OCc1ccccc1	MC4R barr agon 14, HTR2A ag 20, TAAR1 ag 40 | MC4R barr conf 10 | MOR-DOR barr ag inactive | MOR ag counter 1.2 | HTR2A ag conf inactive
O=C(C(=O)N1CCCCC1)c1cn(CC(=O)N2CCCCCC2)c2ccccc12	none
CCCCNC(=O)C(NC(=O)c1cccnc1OC)C(=O)c1ccccc1 (centres undefined)	none (no result: B2AR ag, MC4R barr agon, MC4R antag cAMP)
c1ccc(COc2ncnc3c2ncn3CCCN2CCN(Cc3cccc4ccccc34)CC2)cc1	MC4R barr agon 19.9 (no result: B2AR ag) | MC4R barr conf 10.0 | MOR-DOR barr ag inactive
CC(C)(C)S(=O)(=O)N1C[C@@H]2CC(=O)C(CCO)=C2[C@H]1CCO	none (no result: B2AR ag, MC4R barr agon, MC4R antag cAMP, HTR2A ag)

Screens deposited in PubChem by several laboratories.
